{
  "source": "paper PMC4449736",
  "about": "(Science translational medicine, 2015)",
  "key": {"[1]": {"system": "single-cycle recombinant viruses with the integrase-coding regions of FG95 mutants", "assay": "Susceptibility of single-cycle SIV recombinant viruses to GSK744 in TZM-bl cells", "assay_type": "cell-based", "conditions": "Table S2"}, "[2]": {"conditions": "oral GSK744, humans; cited from earlier work"}, "[3]": {"system": "simian-human immunodeficiency virus (SHIV)", "conditions": "cited from earlier work"}, "[4]": {"conditions": "human studies, data limited; cited from earlier work"}, "UGT1A1, UGT1A9": {"system": "UGT1A1, UGT1A9", "conditions": "hepatic glucuronidation pathway; cited from earlier work"}, "[5]": {"assay": "Plasma PK of GSK744 in Depo-Provera-treated female rhesus macaques", "assay_type": "in vivo", "in_short": "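Female Indian rhesus macaques received 30 mg Depo-Provera IM on weeks -3 and 2 and monthly IM injections of long-acting test compound (8 treated, 4 controls), with three intravaginal SHIV162P3 challenges. Plasma drug levels were followed per animal and expressed as multiples of PAIC90. Plasma SHIV RNA was tracked weekly for 24 weeks by real-time RT-PCR (sensitivity 40 copies/mL) to time first vRNA detection.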"}, "[6]": {"assay_type": "in vivo, rhesus macaques (Macaca mulatta)"}, "HIV": {"system": "HIV", "conditions": "TDF alone, injection drug users; cited from earlier work"}},
  "note": "Counter-ions that a name gives are not always drawn.",
  "data": [
    {"smiles": "C[C@H]1CO[C@@H]2Cn3cc(C(=O)NCc4ccc(F)cc4F)c(=O)c(O)c3C(=O)N12", "note": "[GSK744]", "values": [
      {"measurement": "viral susceptibility to GSK744", "setting": "[1]; integrase E198G mutation (FG95, week 20)", "result": "did not decrease viral susceptibility"},
      {"measurement": "susceptibility to GSK744 in vitro", "setting": "[1]; integrase P142S, I210V mutations (FG95, week 11)", "result": "did not decrease susceptibility"},
      {"measurement": "apparent terminal half-life (t1/2)", "setting": "[2]", "result": "approximately 40 hours"},
      {"measurement": "protection", "setting": "[3]; GSK744 plasma concentrations >3x PAIC90", "result": 100, "unit": "%"},
      {"measurement": "efficacy", "setting": "[3]; GSK744 plasma concentrations ≥1x PAIC90", "result": 97, "unit": "%"},
      {"measurement": "relative mucosal tissue penetration", "setting": "[4]", "result": "penetrates cervical tissue slightly more efficiently than rectal tissue"},
      {"measurement": "metabolizing enzymes", "setting": "UGT1A1, UGT1A9", "result": "primarily by UGT1A1, with some involvement from UGT1A9"},
      {"measurement": "plasma GSK744 concentration at first vRNA detection relative to PAIC90", "setting": "[5]; macaque FG95", "result": "< 1", "unit": "x PAIC90"},
      {"measurement": "plasma GSK744 concentration at the time of challenges relative to PAIC90", "setting": "[5]; macaque FG95, three challenges", "result": "13.3–18.4 x PAIC90"},
      {"measurement": "plasma GSK744 concentration at first vRNA detection relative to PAIC90", "setting": "[5]; macaque FM26", "result": "≈ 2.2 x PAIC90"},
      {"measurement": "plasma GSK744 concentration at the time of challenges relative to PAIC90", "setting": "[5]; macaque FM26, three challenges", "result": "12.4–18.1 X PAIC90"},
      {"measurement": "mean cervical T:P ratio", "setting": "[6]; Depo-Provera-treated female macaques, 50 mg/kg GSK744 LA", "result": "0.09 (range: below detection to 0.20)"},
      {"measurement": "GSK744 concentrations lower on average in cervical tissues than rectal tissues", "setting": "[6]; Depo-Provera-treated female macaques, 50 mg/kg GSK744 LA monthly", "result": 5, "unit": "fold"},
      {"measurement": "mean T:P ratio in unwashed rectal tissues", "setting": "[6]; Depo-Provera-treated female macaques, 50 mg/kg GSK744 LA, no saline rinse", "result": "0.37 (range: 0.15 to 1.13)"},
      {"measurement": "Kp", "setting": "[6]; female, Indian, rhesus monkey, cervical tissue / plasma, intramuscular, 50 mg/kg", "result": "~0.1"}
    ]},
    {"smiles": "CC(C)OC(=O)OCOP(=O)(CO[C@H](C)Cn1cnc2c(N)ncnc21)OCOC(=O)OC(C)C", "note": "[TDF, tenofovir disoproxil fumarate]", "values": [
      {"measurement": "reduced HIV infection", "setting": "HIV", "result": 49, "unit": "%"}
    ]}
  ]
}
